Bioassay records from PubChem.
PLCb3 inh: blocks human PLC-beta3 enzyme activity | Purified PLC-beta3, fluorogenic substrate, fluorescence | inhibition, % at 12.2 µM | actives 0.18% (n = 370,000) | Q01970 | AID 720704; in the data active = inhibition above about 11%;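 note: 0% = median of compound wells on plate and 100% = full blocker control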
Target sequence (Q01970 whole entry, looked up): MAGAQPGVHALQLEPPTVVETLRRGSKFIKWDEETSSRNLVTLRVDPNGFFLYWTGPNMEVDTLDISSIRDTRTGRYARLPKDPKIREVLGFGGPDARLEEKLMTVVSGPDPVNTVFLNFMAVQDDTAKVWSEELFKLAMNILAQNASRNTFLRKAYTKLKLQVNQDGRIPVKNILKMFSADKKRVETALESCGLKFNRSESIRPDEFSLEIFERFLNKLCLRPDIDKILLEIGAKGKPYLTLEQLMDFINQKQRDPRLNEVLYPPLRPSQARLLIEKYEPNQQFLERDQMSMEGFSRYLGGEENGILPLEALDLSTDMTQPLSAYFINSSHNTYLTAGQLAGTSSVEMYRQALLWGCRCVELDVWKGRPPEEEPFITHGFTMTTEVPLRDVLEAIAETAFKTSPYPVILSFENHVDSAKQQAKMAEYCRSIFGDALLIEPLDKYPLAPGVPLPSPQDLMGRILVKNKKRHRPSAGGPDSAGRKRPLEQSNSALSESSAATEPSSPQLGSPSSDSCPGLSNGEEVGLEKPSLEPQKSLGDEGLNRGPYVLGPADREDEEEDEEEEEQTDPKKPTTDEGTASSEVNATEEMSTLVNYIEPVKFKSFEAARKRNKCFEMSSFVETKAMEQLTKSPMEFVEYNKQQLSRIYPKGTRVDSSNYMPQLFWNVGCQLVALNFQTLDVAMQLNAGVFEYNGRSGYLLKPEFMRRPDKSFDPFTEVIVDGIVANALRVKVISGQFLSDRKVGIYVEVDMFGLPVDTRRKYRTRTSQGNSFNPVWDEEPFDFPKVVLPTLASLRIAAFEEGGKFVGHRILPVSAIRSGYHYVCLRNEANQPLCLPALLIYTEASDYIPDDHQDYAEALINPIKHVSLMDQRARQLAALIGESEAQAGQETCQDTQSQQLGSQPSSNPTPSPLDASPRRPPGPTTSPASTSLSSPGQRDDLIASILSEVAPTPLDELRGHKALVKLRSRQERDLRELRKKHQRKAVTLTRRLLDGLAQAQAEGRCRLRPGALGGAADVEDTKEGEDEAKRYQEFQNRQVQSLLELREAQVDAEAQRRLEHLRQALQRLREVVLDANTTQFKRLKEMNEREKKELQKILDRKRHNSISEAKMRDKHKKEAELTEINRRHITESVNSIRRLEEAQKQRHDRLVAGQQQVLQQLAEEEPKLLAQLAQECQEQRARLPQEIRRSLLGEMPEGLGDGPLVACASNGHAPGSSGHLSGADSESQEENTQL
PLC-gamma1 inh: inhibitors of human phospholipase C gamma1. purified PLC-gamma1, fluorogenic substrate, fluorescence. inhibition, % at 12.2 µM. actives 0.84% (n = 370,000); in the data active = inhibition above about 9.5%
IMP-1 inhibitor: inhibitors of Pseudomonas aeruginosa IMP-1 metallo-beta-lactamase; purified IMP-1, nitrocefin hydrolysis, epi-absorbance fluorescence; inhibition, % at 5.6 µM; actives 0.45% (n = 290,000);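 active = inhibition above the mean plus 3 SD of all compounds in the same screening run, cut at about 4.5% in these data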;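 note: 0% = IMP-1 with DMSO and 100% = DMSO wells lacking enzyme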
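System: Purified IMP-1 | Read-out basis: Percent enzyme inhibition | Controls: IMP-1 with DMSO as 0%, enzyme-free DMSO as 100% | Replicates: One well per compound | Doses: 5.6 µM nominal single concentration | Detection: Epi-absorbance fluorescence, 480 nm excitation, 530 nm emission | Incubation: 25 °C, 15 min preincubation, 25 min reaction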
VIM-2 inhibitor: blocks Pseudomonas aeruginosa VIM-2 metallo-beta-lactamase; inhibition, % at 5.6 µM; actives 0.89% (n = 290,000); purified VIM-2, nitrocefin hydrolysis, epi-absorbance fluorescence;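 active = inhibition above the mean of all tested compounds plus 3 SD, cutoff set per screening run, cut at about 7.5% in these data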;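 note: red hydrolysis product quenches plate fluorescence so inhibitors raise well fluorescence; 0% = enzyme with DMSO and 100% = DMSO without enzyme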
PvdQ acylase: blocks Pseudomonas aeruginosa PvdQ acylase activity | purified PvdQ acylase, fluorescence plate reader | inhibition, % at 10 µM | actives 0.063% (n = 340,000); in the data active = inhibition above about 30%, passing the limit was not always enough;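 note: 0% = vehicle neutral wells and 100% = reference inhibitor wells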
* = called active by the depositor; i = inactive; . = not tested or not shown. Sampled rows, rich in hits. Any-hit rate of the full collection: about 2%.

SMILES	PLCb3 inh	PLC-gamma1 inh	IMP-1 inhibitor	VIM-2 inhibitor	PvdQ acylase
CCCCCn1c(=N)c(S(=O)(=O)c2ccc(Cl)cc2)cc2c(=O)n3cccc(C)c3nc21	.	.	-4	1	7
CSc1nnc(-c2cccc(NC(=S)NN)c2)o1	-1	0	-4	9.7*	3
CCC(C)Sc1cc(C)c(C#N)c2nc3ccccc3n12 (centres undefined)	-190	-142	-2	10*	-4
CCC(=O)Nc1c(C)nn(-c2ccc(C)c(C)c2)c1C	2	3	0	0	5
CCOc1ccccc1C(=O)N(Cc1cccs1)C1CCS(=O)(=O)C1 (centres undefined)	4	2	-2	-2	-8
COC(=O)C1=C(C)N(C)C(=NCc2ccc(C(F)(F)F)cc2)NC1c1cccc(Cl)c1 (centres undefined)	-2	1	.	.	.
c1cncc(-c2ccnc3ncnn23)c1	0	-2	-3	-1	-9
O=C(c1ccc(F)cc1Cl)N1CCCC(c2nc(-c3cccs3)no2)C1 (centres undefined)	1	0	.	.	.
CC(C)c1ccc(NC(=O)CCNS(=O)(=O)c2cccc3nonc23)cc1	8	14*	-2	-4	-5
O=C(CN1CCN(Cc2ccccc2Cl)CC1)N/N=C\c1ccccc1F	2	2	.	.	.
CCOC(=O)N1CCN(Cc2cc(=O)oc3cc4c(cc23)CCC4)CC1	-10	-5	-2	0	-5
COc1cccc(/C(O)=C2/C(=O)C(=O)N(Cc3cccnc3)C2c2ccco2)c1 (centres undefined)	-1	-2	-1	0	8
CN1CCN(S(=O)(=O)c2ccc(NC(=S)NC(=O)c3ccc(Cl)cc3)cc2)CC1	-1	-1	-2	27*	-4
COc1ccc(S(=O)(=O)Nc2cccc3c2O[C@H](CN(C)C(=O)Nc2ccc(C(F)(F)F)cc2)[C@@H](C)CN([C@H](C)CO)C3=O)cc1	5	9.9*	.	.	-14
Nc1[nH]c(C(=O)c2ccccc2)c(-c2ccc(Cl)cc2Cl)c1C(=O)NCCC1=CCCCC1	-2	8	.	.	.
NS(=O)(=O)c1cccc(NC(=O)c2cc(=O)c3ccccc3o2)c1	-3	3	0	-1	-20
Cc1cccc(NC(=O)Nc2c(-c3ccc(C(F)(F)F)cc3)nc3ncccn23)c1	-53	-46	.	.	.
C=CCN(C)CC#Cc1ccc(C)cc1	-2	0	.	.	.
CCCN(CCC)C(=S)NC(=O)c1ccc(Cl)cc1Cl	8	13*	-2	-1	-11
CC(O)CNc1cc(N)c([N+](=O)[O-])cc1[N+](=O)[O-] (centres undefined)	9	7	-1	-2	10
COC(=O)[C@]12C[C@H](CC(=O)NCc3ccccc3)C(=O)N(Cc3cccc4ccccc34)C1=C[C@H](COCc1ccccc1)O[C@@H]2C	-2	2	.	.	.
COC(=O)c1c(C(=O)OC)c(-c2ccc(Cl)c(Cl)c2)n2c1CCC2	.	.	0	1	-10
CC(Oc1ccc2c3c(c(=O)oc2c1)CCC3)C(=O)NCCN1CCOCC1 (centres undefined)	-7	-7	-2	12*	6
COC(=O)C1CN(Cc2ccccc2)CCS(=O)(=O)N1Cc1cn(Cc2cccc(Cl)c2)nn1 (centres undefined)	1	2	.	.	.
COc1ccc(Oc2ccc3c(C(F)(F)F)cc(C(F)(F)F)nc3n2)cc1	1	1	-2	-1	-2
SMILES	PLCb3 inh	PLC-gamma1 inh	IMP-1 inhibitor	VIM-2 inhibitor	PvdQ acylase
Cc1ccc(S(=O)(=O)N2CC[C@@]3(Cc4ccccc4)Cc4ccccc4C[C@@H]23)cc1	3	5	.	.	.
O=S(=O)(c1ccc(CN2CCOCCOCCN(Cc3ccc(S(=O)(=O)C(F)(F)F)cc3)CCOCC2)cc1)C(F)(F)F	-5	-1	.	.	.
CN1CCN(NC(=O)/C=C/c2cccc(Cl)c2)CC1	-8	1	1	-1	1
Cc1ccc(S(=O)(=O)c2ccc([N+](=O)[O-])cn2)cc1	6	11*	-2	-1	-5
Cc1ccc(N=Cc2sc(O)c3ccccc23)c(C)c1	2	-3	28*	4	-17
Nc1ccc(Br)c2c1C(=O)c1ccccc1C2=O	.	.	-3	10*	.
COc1cccc2sc3ccc(C#CC4(N)CCCCC4)cc3c(=O)c12	-205	-143	-2	9.0*	-17
COc1ccc(CCNc2c(C)c(C)nc3ncnn23)cc1	-25	1	-2	8.8*	-24
CCn1cc(C(=O)OCc2ccccc2)c(=O)c2ccc(C)nc21	1	-2	-5	-4	-2
Cc1ccc(-c2n[nH]c(=O)c3ccccc23)cc1S(=O)(=O)N(C)C	-3	2	1	5	-12
Cc1ccc(NC(=O)N2CCC(N(C)CCC(C)C)CC2)cc1F	0	2	.	.	.
C=CCN1C(=O)[C@@H](CC(=O)NCc2ccc(C)o2)[C@]2(C(=O)OC)CCCCC=C12	1	3	.	.	.
O=C(CN1C(=O)/C(=C/c2ccc(F)cc2)SC1=S)NC1C=CS(=O)(=O)C1 (centres undefined)	-10	5	4.8*	-1	3
COc1ccc(Nc2nc(N3CCN(S(C)(=O)=O)CC3)nc3ccccc23)c(OC)c1	-47	-35	-3	4	10
O=C(O)C1Nc2c(O)cc(Cl)c([N+](=O)[O-])c2C2C=CCC12 (centres undefined)	7	31*	-4	3	-5
COc1cccc(/C=C2\Oc3cc(OCC(=O)N4Cc5ccccc5C[C@H]4C(=O)O)ccc3C2=O)c1	.	.	-1	9.8*	-2
CCN1CCN(Cc2c(O)ccc3c2O/C(=C\c2ccc(C)cc2)C3=O)CC1	i	i	2	8.8*	-6
CC(NC(=O)COC(=O)C12CC3CC(CC(O)(C3)C1)C2)c1ccccc1 (centres undefined)	13*	13*	.	.	-7
Cc1nc2ccccc2c2oc(C(=O)N3CCN(C(=O)c4ccco4)CC3)cc12	1	-1	-3	8.8*	2
COC(=O)[C@]12C[C@H](CC(=O)NCCC(C)C)C(=O)N(Cc3cccc4ccccc34)C1=C[C@H](C(C)C)O[C@@H]2C1CC1	6	0	.	.	.
O=C(CSc1ccccc1)Nc1ccccc1C(=O)O	-7	-4	-4	-1	0
COc1cc(NC(=O)C2CCCN(S(=O)(=O)c3cccc4cccnc34)C2)cc(OC)c1 (centres undefined)	-1	-1	.	.	.
CC(C)Cc1nnc(NC(=O)CCS(=O)(=O)c2ccc(Cl)cc2)s1	-9	6	-2	8.7*	-19
CCN(CC)C(=O)CC[C@H]1CC[C@]2(CCCN(Cc3ccc(Br)cc3)C2)O1	4	5	.	.	.
CN1CCN(c2ccc(NC(=S)NC(=O)c3cccc4c(Cl)cccc34)cc2)CC1	-4	0	-2	8.3*	-4
NC(=O)[C@H]1CC2(CC(c3cccc(NC(=O)CC(c4ccccc4)c4ccccc4)c3)=NO2)CN1C(=O)C(c1ccccc1)c1ccccc1 (some centres undefined)	5	13*	.	.	-12
Cc1cccc(C(C)C)c1-n1nnnc1-c1ccccc1	0	-1	-2	-2	3
